Bioassay records (PubChem BioAssay)
STAT1 inh – reduces IFN-gamma driven STAT1 reporter signal; NIH 3T3 STAT1-luciferase reporter, luminescence; inhibition, % at 5.5 µM; actives 0.35% (n = 200,000);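 active means inhibition above a set limit, the mean inhibition across all tested compounds plus 3 SD, cut at about 34% in these data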;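 further: 0% = IFN-gamma with DMSO and 100% = IFN-gamma with 300 µM nifuroxazide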
TNF necrop inh – TNF-alpha cell death inhibition in Jurkat FADD-/- cells. actives 0.068% (n = 220,000). activation (protection from cell death), % at 10 µM. AID 463075. Jurkat FADD-/- TNF necroptosis rescue, ATP luminescence, 24 h; 0 = TNF only, 100 = no-TNF cells;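 active means activation, meaning protection from cell death, of at least 50% relative to plate controls; inactive means activation below 50%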;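 further: necroptosis triggered by 40 ng/mL TNF-alpha added together with compound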
STAT3 inh-1 – reduces IL-6 driven STAT3 reporter signal; inhibition, % at 5.5 µM; U3A cells, IL-6 STAT3-luciferase reporter, luminescence; host cell line lacks STAT1; AID 862; actives 0.89% (n = 190,000);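 active means inhibition above the mean inhibition across all screened compounds plus 3 SD, cut at about 44% in these data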;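 further: 0% = DMSO only wells and 100% = 100 µM nifuroxazide control wells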
L929 necroptosis – blocks zVAD induced death of L929 cells; AID 1377; L929 zVAD necroptosis rescue, ATP luminescence, 24 h; with zVAD 60 µM; actives 0.38% (n = 220,000); viability rescue, % at 10 µM;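 active means activation, scaled between plate controls, above about 75%, limit read from the data; inactive means activation under that limit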;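 further: 0% = zVAD with DMSO and 100% = DMSO alone without zVAD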
STAT3 act – STAT3 signaling activation. U3A cells, IL-6 STAT3-luciferase reporter, luminescence; 100% = signal with IL-6 EC80 alone. actives 0.91% (n = 190,000). activation (% of control), % at 5.6 µM;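 active means activation above the screen-wide mean of compound activation plus 3 SD, cut at about 130% in these data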;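 further: 0% = background luminescence of wells with medium and substrate only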
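System – human U3A cells carrying STAT3-luciferase construct · Probe or stimulus – Interleukin-6, 33 ng/mL · Schedule – compound 1 h, then IL-6 6 h at 37 °C · Signal – luminescence from STAT3-driven luciferase reporter · Evaluation – percent of IL-6-only median luminescence · Benchmarks – IL-6-only high control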
STAT3 inh-2 – STAT3 inhibition, confirmation assay; actives 45% (n = 1,200); inhibition, % at 5.7 µM; U3A cells, IL-6 STAT3 luciferase reporter, luminescence; cell line lacks STAT1; shares compounds with STAT3 inh-1;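 active means inhibition above the hit cutoff computed for the primary STAT3 screen, cut at about 44% in these data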;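 further: 0% = IL-6 plus DMSO and 100% = IL-6 plus nifuroxazide control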
NFkB inh 2 – NF-kappaB inhibition in STAT3 inhibitor counter-screen | actives 36% (n = 1,200) | shares compounds with STAT3 inh-1 | HEK293T NF-kB luciferase reporter, TNF-alpha induced | AID 1308 | inhibition, % at 5.7 µM;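 active means inhibition above the mean of solvent-only control wells plus 3 SD, cutoff set per campaign, cut at about 13% in these data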;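 further: 0% = TNF-alpha with DMSO and 100% = TNF-alpha with MG high control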
STAT1 inh 2 – inhibits STAT1, counter-screen to STAT3 inhibitors; inhibition, % at 5.7 µM; AID 1317; shares compounds with STAT3 inh-1; actives 27% (n = 1,200); NIH 3T3 STAT1-luciferase reporter, IFN-gamma induced, luminescence;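 active means inhibition above the mean plus 3 SD of solvent-only control wells, limit set per screening run, cut at about 16% in these data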;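 further: 0% = DMSO with IFN-gamma and 100% = nifuroxazide control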
* hit, by the source's call; . = no result shown. In the library only some 2.1% were active in any assay of this set; here they are far more common.

SMILES	STAT1 inh	TNF necrop inh	STAT3 inh-1	L929 necroptosis	STAT3 act	STAT3 inh-2	NFkB inh 2	STAT1 inh 2
c1ccc2oc(C3=NNC(=NC4CC4)SC3)cc2c1	-19	1	57*	1	51	23	-19	-54
COc1ccc(C(=O)COC(=O)c2ccc(OC)c(OC)c2)cc1OC	-2	3	19	2	89	.	.	.
O=c1oc2ccccc2c(Nc2ccc3ccccc3c2)c1[N+](=O)[O-]	11	-5	-33	1	133*	.	.	.
C/C(=N/NC(=O)c1cccs1)c1c(C)[nH]n(-c2nc3ccccc3s2)c1=O	-4	-1	56*	0	53	6	3	-4
COc1cccc(CC(=O)n2nc(N)c3cc4ccc(OC)cc4nc32)c1	1	8	46*	3	68	36	-14	8
O=C(N/N=C/c1ccc(Cl)cc1)c1n[nH]c2c1CCCC2	.	-17	.	6	.	.	.	.
CCOC(=O)c1ccc2nc(NC(=O)c3ccco3)sc2c1	-13	-7	54*	0	57	7	-26	-107
O=C(Nc1ccc(Br)cc1)c1ccc(CSC2=NCCS2)cc1	-23	-5	56*	0	61	35	-11	-31
COc1ccc(C(=O)N2CCC(n3c(C)nc4cc(F)ccc43)CC2)cc1	10	2	15	0	93	.	.	.
Cc1ccc2c(COC(=O)C3=COCCO3)cc(=O)oc2c1	-36	0	44*	1	68	-3	-34	-81
C(=N\Nc1nc2ccccc2s1)/c1ccccn1	.	-21	.	31	.	.	.	.
O=C(Nc1ccc(Br)cc1)c1ccc(F)c(S(=O)(=O)NCc2cccs2)c1	17	-9	57*	4	52	69*	17*	16*
Cc1ccc(NC(=O)COc2ccc(Br)cc2CO)cc1	-16	1	13	0	90	.	.	.
CCOc1ccc(OCC)c(S(=O)(=O)NCCOC23CC4CC(CC(C4)C2)C3)c1	5	-1	-4	-1	102	.	.	.
Clc1ccc(-c2nc(-c3ccccn3)no2)cc1Cl	-7	-5	71*	0	45	33	14*	-31
Cc1ccc(-c2cc3cccc[n+]3cc2-c2ccc(C)cc2)cc1	36*	0	61*	1	50	.	.	.
C(=N\Nc1nc(Nc2ccccc2)nc(Nc2ccccc2)n1)/c1ccncc1	0	2	13	5	93	.	.	.
Cc1ccc(/C=C/C(=O)c2ccccc2O)cc1	.	-2	.	0	.	.	.	.
O=C(Nc1ccc2c(c1)OCCO2)c1ccc(CN2CCOCC2)cc1	-21	-5	3	1	102	.	.	.
O=C(O)c1ccccc1N/N=C\c1ccnc2ccccc12	33	-3	3	0	104	.	.	.
O=C(O)c1cc(-c2cccc([N+](=O)[O-])c2)nc2ccccc12	.	3	.	1	.	.	.	.
O=C(CSc1ccc2ccccc2c1)Nc1ccncc1	6	-12	50*	-1	61	45*	-3	-1
COc1ccc(/C=N/Nc2nnc(C)n2N)cc1OC	-9	-1	6	2	97	.	.	.
c1ccc(-n2nnc3c(N4CCOCC4)ncnc32)cc1	11	-1	81*	0	32	40	2	-53
Cc1cc(C(=O)COC(=O)c2ccc(Br)o2)c(C)n1Cc1ccco1	-18	-2	-5	0	112	.	.	.
SMILES	STAT1 inh	TNF necrop inh	STAT3 inh-1	L929 necroptosis	STAT3 act	STAT3 inh-2	NFkB inh 2	STAT1 inh 2
CCC(=O)/C=C1/Sc2ccccc2N1CC	-1	-3	19	0	86	.	.	.
O=C(CSC(=S)N1CCCCC1)c1ccccc1	28	3	65*	10	47	22	3	-71
Cc1nc(C(=O)NNC(=O)c2c(-c3c(Cl)cccc3Cl)noc2C)cs1	.	-2	.	2	.	.	.	.
COc1ccc(N=Cc2oc3ccc4ccccc4c3c2O)cc1	-29	1	-29	9	134*	.	.	.
CCC(=O)Nc1cc2nn(-c3ccc(C)cc3)nc2cc1C	-6	1	82*	4	36	51*	14*	-107
COCCCn1c(SCC(=O)N2CCc3ccccc32)nnc1-c1ccoc1C	11	-1	-36	0	136*	.	.	.
COc1ccc(CC(=O)Nc2cccc(S(=O)(=O)N3CCCCCC3)c2)cc1OC	5	-4	74*	0	37	75*	27*	19*
CC(C)(C)c1cc(NC(=O)Nc2ccc(Cl)cc2Cl)no1	.	3	.	54	.	.	.	.
COc1ccc(N(C(=O)CCl)C(C(=O)NCCc2ccccc2)c2cccs2)cc1Cl (centres undefined)	19	-16	91*	1	23	104*	2	20*
O=C(/C=C/c1ccco1)N1CCC(Cc2ccccc2)CC1	-16	0	2	-3	100	.	.	.
O=C(NCC(=O)N(Cc1cccs1)C(C(=O)NC1CCCCC1)c1ccncc1)c1ccco1 (centres undefined)	-1	0	-6	-1	106	.	.	.
Cc1ccoc1C(=O)Nc1ccc(CC(=O)O)cc1	27	-4	57*	0	52	51*	27*	14
O=C(NCc1ccco1)C1CCCN(S(=O)(=O)c2cccc3nsnc23)C1 (centres undefined)	2	3	6	2	98	.	.	.
Cc1ccc2nc(-c3cc(N)cc(N)c3)oc2c1	3	-4	43*	0	65	25	5	-15
O=C(Nc1nc(-c2ccc(Cl)cc2Cl)cs1)c1ccc(OCC2CCCO2)cc1 (centres undefined)	-9	-2	5	0	98	.	.	.
CC12COC3(P(=O)(c4ccccc4)c4ccccc4)CC1CCC23CP(=O)(c1ccccc1)c1ccccc1 (centres undefined)	-1	-1	2	-1	100	.	.	.
CCc1nnc2sc(-c3ccc(NC(=O)c4ccc5c(c4)OCCO5)cc3)nn12	17	-8	55*	-1	56	51*	13*	32*
CS(=O)(=O)N(CC(=O)N1CCCCCC1)c1ccc2c(c1)OCCO2	-10	1	-32	1	128	.	.	.
C=CCNC(=O)COC(=O)c1oc2ccccc2c1CSC1CCCCC1	-5	-3	-11	0	105	.	.	.
c1ccc2[nH]c(-c3ccncc3)nc2c1	11	-5	15	0	90	.	.	.
